Several values for one entry are separate records, joined by “and”; a condition that tells them apart may be missing. Identical values can stand only once. Like-named read-outs stand apart in the source and are kept apart here.
Experiments:
[1] = target: T1, Slo1-C430S-A313C channels (Mus musculus, UniProt Q08460, A378C/C495S); settings: 1 mM MTSET, ref Zhou et al., 2011, cited from earlier work
BK channels [2] = assay: bbTBA block of BK channels; format: cell-based; settings: assuming a zδ of 0.148 e assigned to the forward rate
BK channels [3] = settings: at 100 mV; ref Wilkens and Aldrich, 2006; cited from earlier work
[4] = target: T1, Slo1-C430S-A313C channels; assay: MTSET modification of A313C in closed BK channels, without and with paxilline; format: cell-based; settings: 500 nM paxilline, −80 mV, 0 Ca^2+
Procedure, shortened: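 Slo1-C430S-A313C channels in oocyte inside-out patches. 1 mM MTSET applied for 120 s at −80 mV holding in 0 Ca2+. Currents recorded with 300 µM Ca2+ before and after modification, with steps up to 200 mV. Separate control G-V sets were collected for modification without and with test compound.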

BK channels (mSlo1) [5] = target: T2, BK channels (mSlo1) (Mus musculus, UniProt Q08460); assay: NPo measurements at negative potentials in macropatches; format: cell-based
[6] = target: BK channel voltage sensors (mSlo1) (Mus musculus, UniProt Q08460); assay: Gating current measurements in inside-out macropatches; format: cell-based; settings: with 500 nM paxilline, 0 Ca^2+
Procedure, shortened: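 Inside-out macropatches from oocytes, room temperature (∼22–25°C). Pipette solution (mM): 127 TEA-OH, 125 methanesulfonic acid, 2 MgCl2, 10 HEPES, pH 7.0. Internal solution (mM): 141 NMDG, 135 methanesulfonic acid, 10 HEPES, 5 EGTA, pH 7.0. Voltage commands filtered at 20 kHz. Gating currents filtered at 10 kHz and sampled at 100 kHz. P/5 subtraction of capacitive and leak currents from −80 mV holding.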

BK channels (mSlo1) [7] = target: T2, BK channels (mSlo1); assay: Kinetics of onset of and recovery from paxilline inhibition of BK current; format: cell-based
Procedure, shortened: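 Oocyte inside-out patches with fast perfusion, room temperature. BK availability monitored by brief steps to 160 mV. Onset came from wash-in of 100 nM test compound at −80 mV, 300 µM Ca2+, fitted with single exponentials. Block rate was measured over 5–2,000 nM at −80 and −100 mV, with step interval cut to 0.2 s at highest concentrations. Recovery followed a switch in equilibration voltage or washout. Kd was derived from kinetic rates.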

[8] = cited from earlier work
BK channels (mSlo1) [9] = target: T2, BK channels (mSlo1); format: cell-based
Procedure, shortened: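 Oocyte inside-out patches at ∼22–25°C. Pipette (mM): 140 K-methanesulfonate, 20 KOH, 10 HEPES, 2 MgCl2, pH 7.0. Cytosolic Ca2+ buffered with 5 mM HEDTA (10 µM) or unbuffered (300 µM). Test compound equilibrated for 4 min at set holding potential/Ca2+ before G-V from brief test steps. Concentration series (at least four) used steps to 160 mV at −70 to 70 mV. Hill and allosteric-scheme fits.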

[10] = tested on: pH-regulated Slo3 K^+ channel; settings: cited from earlier work
BK channels (Slo1) = BK channels (Slo1) (Mus musculus, UniProt Q08460); assay: Paxilline inhibition of BK current in the presence of bbTBA or 2 M sucrose; format: cell-based
[11] = target: Slo1-A313C channels (unmodified, MTSET-, MTSEA- or MTSES-modified) (Mus musculus, UniProt Q08460, A378C/C495S); assay: Paxilline block of Slo1-A313C currents before and after MTS modification; format: cell-based; settings: 100 nM paxilline; for fractional block: 0 mV
BK channel G311 mutant = settings: ref Zhou et al., 2010; cited from earlier work
CNG channels = settings: ref Fodor et al., 1997a,b; cited from earlier work
[12] = in 100 nM paxilline, 10 µM Ca^2+, holding potential 0 mV
[13] = with 50 nM paxilline, all solutions 10 mM DTT, n = 7 patches

T1 sequence (Q08460 whole entry A378C/C495S): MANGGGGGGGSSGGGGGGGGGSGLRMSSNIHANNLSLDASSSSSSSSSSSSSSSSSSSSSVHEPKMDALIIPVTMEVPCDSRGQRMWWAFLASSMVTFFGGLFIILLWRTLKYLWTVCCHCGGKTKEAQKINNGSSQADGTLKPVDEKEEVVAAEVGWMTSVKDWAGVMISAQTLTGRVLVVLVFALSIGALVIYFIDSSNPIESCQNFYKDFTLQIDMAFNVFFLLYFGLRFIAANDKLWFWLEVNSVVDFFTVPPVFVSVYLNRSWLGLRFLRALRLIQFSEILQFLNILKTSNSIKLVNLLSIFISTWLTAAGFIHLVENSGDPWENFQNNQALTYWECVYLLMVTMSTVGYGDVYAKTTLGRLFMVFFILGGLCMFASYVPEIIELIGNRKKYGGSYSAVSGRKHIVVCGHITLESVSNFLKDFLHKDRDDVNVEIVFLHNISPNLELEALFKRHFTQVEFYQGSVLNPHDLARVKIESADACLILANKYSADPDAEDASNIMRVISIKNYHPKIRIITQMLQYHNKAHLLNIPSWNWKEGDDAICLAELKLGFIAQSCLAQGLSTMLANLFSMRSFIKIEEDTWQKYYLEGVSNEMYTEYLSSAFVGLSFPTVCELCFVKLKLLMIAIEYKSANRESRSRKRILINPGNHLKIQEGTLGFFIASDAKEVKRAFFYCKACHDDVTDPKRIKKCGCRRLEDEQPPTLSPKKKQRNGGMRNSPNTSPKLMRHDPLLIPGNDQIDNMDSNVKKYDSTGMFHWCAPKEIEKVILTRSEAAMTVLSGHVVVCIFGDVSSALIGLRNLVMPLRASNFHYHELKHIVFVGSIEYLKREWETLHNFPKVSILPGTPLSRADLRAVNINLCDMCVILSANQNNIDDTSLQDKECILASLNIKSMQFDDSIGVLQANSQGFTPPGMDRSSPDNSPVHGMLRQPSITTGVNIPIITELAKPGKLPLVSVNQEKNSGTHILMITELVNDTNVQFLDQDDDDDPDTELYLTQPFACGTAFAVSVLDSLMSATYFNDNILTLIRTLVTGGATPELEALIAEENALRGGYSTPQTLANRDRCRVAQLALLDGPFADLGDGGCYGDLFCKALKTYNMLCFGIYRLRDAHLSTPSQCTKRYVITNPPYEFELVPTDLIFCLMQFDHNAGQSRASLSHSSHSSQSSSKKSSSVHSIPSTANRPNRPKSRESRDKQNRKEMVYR
Chain of Slo1-A313C channels (unmodified, MTSET-, MTSEA- or MTSES-modified) (Q08460 whole entry A378C/C495S): as above
Chain of BK channels (Slo1) (Q08460 whole entry): as the sequence (Q08460 whole entry A378C/C495S) above, with C378A, S495C counted along it
Chain of BK channel voltage sensors (mSlo1) (Q08460 whole entry): as the sequence (Q08460 whole entry A378C/C495S) above, with C378A, S495C counted along it
T2 sequence (Q08460 whole entry): as the sequence (Q08460 whole entry A378C/C495S) above, with C378A, S495C counted along it

## C[N+](C)(C)CCSS(C)(=O)=O.[Br-] [MTSET, [2-(trimethylammonium)ethyl] MTS bromide]
[1]; closed BK channels
  reduction in maximal conductance: > 50%
[1]
  time constant of modification of A313C of closed BK channels: ~23 s

## CCCC[N+](CCCC)(CCCC)Cc1ccc(C(=O)c2ccccc2)cc1 [bbTBA, N-(4-[benzoyl]benzyl)-N,N,N-tributylammonium]
BK channels [2]
  0-voltage forward rate: 6.7e+07 M⁻¹ s⁻¹
BK channels [3]
  forward rate of block: 1.2e+08 M⁻¹ s⁻¹

## CC(C)(O)[C@H]1O[C@H]2CC[C@@]3(C)[C@@](O)(CC[C@H]4Cc5c([nH]c6ccccc56)[C@@]43C)C2=CC1=O [paxilline]
[4]; 1 mM MTSET for 120 s
  effect on MTSET modification of A313C in closed channels: no difference in modification with or without paxilline
[4]
  inhibition of BK current during MTSET application: completely inhibited
BK channels (mSlo1) [5]; 100 nM paxilline, −80 mV, 300 µM Ca^2+
  normalized NPo: < 0.05
BK channels (mSlo1) [5]; IC50 for reduction in normalized NPo, −80 mV, Hill fit with n = 1
  IC50: 5.5 ± 1.1 nM
BK channels (mSlo1) [5]; read-out: inhibition of BK current (NPo)
  inhibition at 0.1 µM: > 95%
BK channels (mSlo1) [5]; −80 mV, 10 or 300 µM Ca^2+, Hill fit of normalized NPo
  Hill coefficient n: 0.85 ± 0.25
[6]
  Vh of Qoff: 130.2 ± 9.1 mV
  Vh of Qon: 131.4 ± 2.1 mV
  z of Qoff: 0.56 ± 0.035 e
  z of Qon: 0.54 ± 0.025 e
BK channels (mSlo1) [7]
  Kd: 12.9 nM
BK channels (mSlo1) [7]; 100 nM paxilline, −80 mV, 300 µM Ca^2+, four patches, mean ± STD
  τon, time constant of onset of inhibition by wash-in: 26.3 ± 6.6 s
BK channels (mSlo1) [7]; constant 100 nM paxilline, 80 to −80 mV, 300 µM Ca^2+, four patches, mean ± STD
  time constant of onset of inhibition after change in equilibration condition: 6.85 ± 1.79 s
BK channels (mSlo1) [7]; recovery at 0 mV in the constant presence of paxilline, seven patches
  difference in recovery time constant between 20 and 100 nM paxilline: 1.6 fold
BK channels (mSlo1) [7]; −80 and −100 mV, 300 µM Ca^2+, 5 to 2,000 nM paxilline
  rate of inhibition of closed channels (slope of blocking rate vs [paxilline]): 2e+06 M⁻¹ s⁻¹
BK channels (mSlo1) [7]; −80 mV
  mean time constant of recovery: 37.0 s
[8]
  logP: 3.62
BK channels (mSlo1) [9]; 10 nM paxilline, 0 mV, 10 µM Ca^2+ (Po <0.02), 4 min
  inhibition of current: over half
BK channels (mSlo1) [9]; 100 nM paxilline, 0 mV, 10 µM Ca^2+ (Po <0.02), 4 min
  inhibition of current: essentially complete inhibition
BK channels (mSlo1) [9]; 100 nM paxilline, holding potential 80 mV, 300 µM Ca^2+, 1 min of application
  inhibition of current: almost no inhibition
BK channels (mSlo1) [9]; IC50 (Hill fit), equilibration 0 mV, 300 µM Ca^2+ (Po ∼0.65)
  IC50: 58.4 ± 2.9 nM
BK channels (mSlo1) [9]; IC50 (Hill fit), equilibration 40 mV, 300 µM Ca^2+ (Po ∼0.83)
  IC50: 470 ± 94.9 nM
BK channels (mSlo1) [9]; IC50 (Hill fit), equilibration 70 mV, 300 µM Ca^2+ (Po ∼0.89)
  IC50: 5370 ± 1000 nM
BK channels (mSlo1) [9]; IC50 (Hill fit), equilibration −70 mV, 300 µM Ca^2+ (Po ∼0.1)
  IC50: 11.7 ± 1.9 nM
BK channels (mSlo1) [9]; IC50 for paxilline, as maximal Po was approached
  IC50: ~10000 nM
BK channels (mSlo1) [9]; IC50 for paxilline, channels largely closed
  IC50: ~10 nM
BK channels (mSlo1) [9]; binding of one paxilline molecule
  reduction in the C-O equilibrium constant L(0): > 500 fold
BK channels (mSlo1) [9]; concentrations up to 10 µM
  direct inhibition of the open state: not directly inhibited
BK channels (mSlo1) [9]; fit of Scheme 1 (Eq. 1) to four equilibration conditions
  n: 1.09 ± 0.11
BK channels (mSlo1) [9]; [12]
  Vh of G-V curve: 24.75 ± 0.13 mV
  z of G-V curve: 0.86 ± 0.01 e
BK channels (mSlo1) [9]; model-dependent analysis (Scheme 1)
  affinity for closed conformation relative to open conformation: > 500 fold and ~500 fold
BK channels (mSlo1) [9]; model-independent analysis of IC50 vs state occupancy, and overall conclusion
  difference between closed- and open-state affinity: ~1,000 fold
BK channels (mSlo1) [9]; [13]
  Vh of G-V curve: 21.21 ± 1.85 mV
  z of G-V curve: 0.79 ± 0.07 e
[10]
  sensitivity to paxilline inhibition: resistant
BK channels (Slo1); 100 nM paxilline alone for ∼40 s, 0 mV, 10 µM Ca^2+
  reduction of current: ~80%
BK channels (Slo1); 100 nM paxilline applied together with 100 µM bbTBA, 0 mV, 10 µM Ca^2+
  reduction of the number of channels blocked by paxilline: ~50%
BK channels (Slo1); 100 nM paxilline with 2 M sucrose in the cytosolic solution, 300 µM Ca^2+
  inhibition of BK current: only a weak inhibition
[11]; MTSEA-modified Slo1-A313C, 10 µM Ca^2+ (Po ∼0.48)
  fractional block: ~0.5
[11]; MTSES-modified Slo1-A313C (Po ∼0.12)
  inhibition relative to unmodified Slo1-A313C: only slightly weaker
[11]; MTSET-modified Slo1-A313C, 10 µM Ca^2+ (Po ∼0.9)
  fractional block: < 0.1
[11]; unmodified A313C
  block of Slo1-A313C current: strong block
BK channel G311 mutant
  effect of G311 mutation on paxilline inhibition: totally abolishes paxilline inhibition

## OC[C@H]1O[C@@](CO)(O[C@H]2O[C@H](CO)[C@@H](O)[C@H](O)[C@H]2O)[C@@H](O)[C@@H]1O [sucrose]
BK channels (Slo1); with 2 M sucrose, 300 µM Ca^2+, tail currents at −120 mV
  Vh of activation: −12.8 ± 3.3 mV

## CCCCNc1ccc(C(=O)OCCN(C)C)cc1 [tetracaine]
CNG channels
  affinity for closed channels relative to open channels: ~1,000 fold

Source: PMC4210426 (The Journal of General Physiology, 2014)
